Blank lines part the entries; values can stand above or below the molecule they belong to. Activity calls are given as the source filed them. No cut-off for these calls is given here.
Tests used:
[1] = molecular target: T1, Protein farnesyltransferase (Homo sapiens, UniProt P49354+P49356); assay: Inhibition of human recombinant FTase by fluorescent-based assay; assay type: protein-complex assay
[2] = tested on: Trypanosoma brucei brucei; assay: Antitrypanosomal activity against Trypanosoma brucei brucei WT2913 procyclic form at 10 uM after 72 hrs by alamar blue assay; assay type: functional; conditions: for inhibition at 10 µM: WT2913, 72 h
In short: (§1)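 Strain WT 2913 procyclic forms kept in semi-defined medium 79 + 10% heat-inactivated FCS at 27 °C. Log-phase cells spun at 3000g and seeded at 1 × 10^6 cells/mL. Exposed 72 h to 0–100 µM inhibitor in 1% final DMSO. Resazurin (AlamarBlue) fluorescence read after a further 4 h, ex 530/em 590 nm. Growth inhibition versus untreated; triplicates, done twice.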

[3] = tested on: Trypanosoma brucei brucei; assay: Antitrypanosomal activity against Trypanosoma brucei brucei WT2913 procyclic form at 1 uM after 72 hrs by alamar blue assay; assay type: functional, organism-based; in short: as §1
Plasmodium falciparum = assay: Antiplasmodial activity against Plasmodium falciparum FcB1/Columbia assessed as [3H]hypoxanthine incorporation after 24 hrs by liquid scintillation spectrophotometer; assay type: functional, organism-based
In short: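 FcB1/Colombia (chloroquine-resistant) grown on human erythrocytes in RPMI 1640 + 8% heat-inactivated human serum, 37 °C, 3% CO2/6% O2/91% N2. Twofold serial dilutions from 10 mM DMSO stocks; asynchronous cultures at 1% parasitemia, 1% final hematocrit, 24 h, then 0.5 µCi [3H]-hypoxanthine for 24 h more. Freeze-thaw, filter harvest, scintillation counting versus same-plate control. IC50 from concentration–response curve; mean ± SD of several independent experiments.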

KB [4] = assay: Cytotoxicity against human KB cells at 10 uM after 72 hrs by MTS assay; assay type: functional
In short: (§2)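 KB cells seeded at 2000/well and exposed 72 h to compound in medium with 1% final DMSO; docetaxel as positive control. Viability by MTS, OD 490 nm. Cytotoxicity index = OD treated/OD control × 100, from triplicates across three experiments.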

KB [5] = assay: Cytotoxicity against human KB cells at 1 uM after 72 hrs by MTS assay; assay type: functional, cell-based; in short: as §2
[6] = Inhibition of yeast recombinant FTase by fluorescent-based assay; set-up: species or system Saccharomyces cerevisiae
[7] = molecular target: T1, Protein farnesyltransferase; assay: Binding affinity to FPP site of human recombinant FTase by competitive Michaelis-Menten analysis; assay type: protein-complex assay
In short: (§3)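 Partially purified recombinant human FTase, fluorescent farnesylation of dansyl-GCVLS. Buffer: 5.8 mM DTT, 6 mM MgCl2, 12 µM ZnCl2, 0.18% octyl-glucopyranoside, 53 mM Tris/HCl pH 7.5. Kinetics: FPP varied with Dns-GCVLS fixed at 2.5 µM, or peptide varied with FPP fixed at 10 µM.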

[8] = molecular target: T1, Protein farnesyltransferase; assay: Binding affinity to CaaX site of human recombinant FTase by non-competitive Michaelis-Menten analysis for enzyme-inhibitor complex; assay type: protein-complex assay; in short: as §3
[9] = molecular target: T1, Protein farnesyltransferase; assay: Binding affinity to CaaX site of human recombinant FTase by non-competitive Michaelis-Menten analysis for enzyme-substrate-inhibitor complex; assay type: protein-complex assay; in short: as §3
[10] = tested on: Trypanosoma brucei brucei; assay: Antitrypanosomal activity against Trypanosoma brucei brucei 93 blood stream form at 10 uM after 72 hrs by alamar blue assay; assay type: functional; conditions: for inhibition at 10 µM: Trypanosoma brucei, 93, 72 h
In short: (§4)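 Strain 93 bloodstream forms cultured in HMI9 + 10% FCS, 37 °C, 5% CO2. Log-phase cells harvested at 3000g and seeded at 3 × 10^4 cells/mL. Inhibitors 0–100 µM, final DMSO 1%, 72 h. AlamarBlue (resazurin) added, read 4 h later at ex 530/em 590 nm. Inhibition relative to drug-free cells; triplicates, experiment repeated twice.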

[11] = tested on: Trypanosoma brucei brucei; assay: Antitrypanosomal activity against Trypanosoma brucei brucei 93 blood stream form at 1 uM after 72 hrs by alamar blue assay; assay type: functional; in short: as §4
[12] = molecular target: T1, Protein farnesyltransferase; assay: Binding affinity to Dns-GCVLS peptide site of human recombinant FTase by competitive Michaelis-Menten analysis; assay type: protein-complex assay; in short: as §3

Structure (SMILES): CCOC(=O)C(C/C=C(\C)CC/C=C(\C)CCC=C(C)C)(CCCc1ncc(CN[C@H](C(=O)N[C@@H](Cc2ccccc2)C(=O)N[C@@H](CCSC)C(=O)OC)C(C)C)n1C)C(=O)OCC
- inhibition at 10 µM [2]: 54%
- Activity [3]: inactive
- IC50 (Plasmodium falciparum): 1 µM
- inhibition at 10 µM (KB [4]): 44%
- Activity (KB [5]): inactive
- IC50 [1]: Not Active

Structure (SMILES): CC(C)=CCC/C(C)=C/CC/C(C)=C/CCCC(=O)O
- IC50 ([6]; read-out: IC50): 42 µM
- IC50 ([1]; read-out: IC50): 170 µM

Structure (SMILES): CCOC(=O)C(C/C=C(\C)CC/C=C(\C)CCC=C(C)C)(CCCc1ncc(CN[C@H](C(=O)N[C@@H](Cc2ccccc2)C(=O)N[C@@H](CCSC)C(=O)O)C(C)C)n1C)C(=O)O (stereo partly specified)
- Ki [7]: 0.23 µM
- Ki [8]: 7.7 µM
- Ki [9]: 5.6 µM
- inhibition [10]: inactive
- inhibition [2]: inactive
- IC50 (Plasmodium falciparum): 31.4 µM
- inhibition (KB [4]): inactive
- IC50 ([1]; read-out: IC50): 0.24 µM

Structure (SMILES): CCOC(=O)C(C/C=C/c1ncc(CN[C@H](C(=O)N[C@@H](Cc2ccccc2)C(=O)N[C@@H](CCSC)C(=O)OC)C(C)C)n1C)(C/C=C(\C)CC/C=C(\C)CCC=C(C)C)C(=O)OCC
- inhibition at 10 µM [10]: 92%
- Activity [11]: 64%
- inhibition at 10 µM [2]: 28%
- Activity [3]: inactive
- IC50 (Plasmodium falciparum): 1.1 µM
- inhibition at 10 µM (KB [4]): 60%
- Activity (KB [5]): inactive
- IC50 [1]: Not Active

Structure (SMILES): CCOC(=O)C(C/C=C/c1ncc(CN[C@H](C(=O)N[C@@H](Cc2ccccc2)C(=O)N[C@@H](CCSC)C(=O)O)C(C)C)n1C)(C/C=C(\C)CC/C=C(\C)CCC=C(C)C)C(=O)O (stereo partly specified)
- Ki [7]: 0.5 µM
- Ki [8]: 17 µM
- Ki [9]: 15 µM
- inhibition [10]: inactive
- inhibition [2]: inactive
- IC50 (Plasmodium falciparum): 17.2 µM
- inhibition (KB [4]): inactive
- IC50 ([1]; read-out: IC50): 0.64 µM

Structure (SMILES): CC(C)=CCC/C(C)=C/CC/C(C)=C/CCC(=O)NC(C(=O)O)C(=O)O
- IC50 ([6]; read-out: IC50): 200 µM
- IC50 ([1]; read-out: IC50): 60 µM

Structure (SMILES): CC(C)=CCC/C(C)=C/CC/C(C)=C/C(c1nccn1C)C(CC(=O)O)C(=O)O (stereo unspecified)
- IC50 ([1]; read-out: IC50): 12 µM

Structure (SMILES): CC(C)=CCC/C(C)=C/CC/C(C)=C/C=C/C(=O)NC(C(=O)O)C(=O)O
- IC50 ([1]; read-out: IC50): 10 µM

Structure (SMILES): CC(C)=CCC/C(C)=C/CC/C(C)=C/CCC(=O)CCC(=O)O
- IC50 ([6]; read-out: IC50): 80 µM
- IC50 ([1]; read-out: IC50): > 200 µM

Structure (SMILES): CC(C)=CCC/C(C)=C/CC/C(C)=C/CCC(=O)CCCC(=O)O
- IC50 ([6]; read-out: IC50): 15 µM
- IC50 ([1]; read-out: IC50): 60 µM

Structure (SMILES): CC(C)=CCC/C(C)=C/CC/C(C)=C/COC(=O)CC(=O)O
- IC50 ([6]; read-out: IC50): 80 µM
- IC50 ([1]; read-out: IC50): 160 µM

Structure (SMILES): CC(C)=CCC/C(C)=C/CC/C(C)=C/C/C=C/C(=O)O
- IC50 ([6]; read-out: IC50): 40 µM
- IC50 ([1]; read-out: IC50): 130 µM

Structure (SMILES): CC(C)=CCC/C(C)=C/CC/C(C)=C/COC(=O)CCC(=O)O
- IC50 ([6]; read-out: IC50): 100 µM
- IC50 ([1]; read-out: IC50): 130 µM

Structure (SMILES): CC(C)=CCC/C(C)=C/CC/C(C)=C/CCC(=O)NO
- IC50 [6]: Not Active

Structure (SMILES): CC(C)=CCC/C(C)=C/CC/C(C)=C/COC(C(=O)O)C(=O)O
- IC50 ([6]; read-out: IC50): 5 µM
- IC50 ([1]; read-out: IC50): 0.88 µM

Structure (SMILES): CCOC(=O)C(C/C=C(\C)CC/C=C(\C)CCC=C(C)C)(CCCc1nccn1C)C(=O)OCC
- inhibition at 10 µM [10]: 89%
- Activity [11]: 24%
- IC50 (Plasmodium falciparum): 4 µM

Structure (SMILES): CC(C)=CCC/C(C)=C/CC/C(C)=C/C=C/C(N)=O
- IC50 [6]: Not Active
- IC50 [1]: Not Active

Structure (SMILES): CC(C)=CCC/C(C)=C/CC/C(C)=C/CCC(=O)NS(=O)(=O)c1ccccc1
- IC50 ([6]; read-out: IC50): > 200 µM
- IC50 ([1]; read-out: IC50): > 200 µM

Results, then the molecule that gave them:

- IC50 ([1]; read-out: IC50): 21 µM
Structure (SMILES): CC(C)=CCC/C(C)=C/CC/C(C)=C/CC(CCCc1nccn1C)(C(=O)O)C(=O)O

- Ki [7]: 0.26 µM
- Activity [12]: inactive
- IC50 ([6]; read-out: IC50): 4 µM
- IC50 ([1]; read-out: IC50): 0.9 µM
Structure (SMILES): CC(C)=CCC/C(C)=C/CC/C(C)=C/CC(C(=O)O)C(=O)O

- IC50 ([6]; read-out: IC50): 35 µM
- IC50 ([1]; read-out: IC50): 60 µM
Structure (SMILES): CC(C)=CCC/C(C)=C/CC/C(C)=C/CC(=O)CCCC(=O)O

- IC50 [6]: Not Active
- IC50 ([1]; read-out: IC50): > 200 µM
Structure (SMILES): CC(C)=CCC/C(C)=C/CC/C(C)=C/CCC(N)=O

- IC50 ([6]; read-out: IC50): 0.34 µM
- IC50 ([1]; read-out: IC50): 0.175 µM
Structure (SMILES): CCCCCCCCCCCCCC/C(C(=O)O)=C(\C)C(=O)O [CHAETOMELLIC ACID A]

- IC50 [1]: Not Active
Structure (SMILES): CC(C)=CCC/C(C)=C/CC/C(C)=C/C=C(C(=O)O)C(=O)O

- IC50 ([1]; read-out: IC50): 60 µM
Structure (SMILES): CSCC[C@H](NC(=O)[C@H](Cc1ccccc1)NC(=O)[C@@H](NCc1cnc(CCCC(CC(=O)O)C(=O)O)n1C)C(C)C)C(=O)O (stereo partly specified)

- IC50 ([6]; read-out: IC50): > 200 µM
- IC50 ([1]; read-out: IC50): 85 µM
Structure (SMILES): CC(C)=CCC/C(C)=C/CC/C(C)=C/CCC(=O)NS(=O)(=O)O
